# Measurements gathered from unrelated publications.
# Compare with care: the assays were run in different laboratories.
# Cell line: HepG2
# Read-out: cell growth or viability
SMILES,test,conditions,IC50 [µM]
Nc1c(C(=O)Nc2cccnc2)sc2nc(-c3ccccc3)cc(C(F)(F)F)c12,,72 h,> 100
COc1cc(NC(=N)CC(O)c2cc3c(F)cc(F)cc3c3cc(C(F)(F)F)ccc23)ccc1Br (centres unmarked),neutral red,24 h,15.3
CN[C@@H]1C[C@H]2O[C@@](C)([C@@H]1OC)n1c3ccccc3c3c4c(c5c6ccccc6n2c5c31)C(=O)NC4,,,0.0383
CC(C)=CCC[C@](C)(O)[C@H]1CC[C@]2(C)[C@@H]1[C@H](O)C[C@@H]1[C@@]3(C)CC[C@H](O)C(C)(C)[C@@H]3[C@@H](O[C@@H]3O[C@H](CO)[C@@H](O)[C@H](O)[C@H]3O)C[C@]12C,CCK-8,24 h,32
C#CCn1c(C(=O)/C=C/c2ccc(F)cc2)nc2ccccc21,LDH,48 h,1.72
N=C(CC(O)c1cc2c(F)cc(F)cc2c2cc(C(F)(F)F)ccc12)Nc1ccc(-c2ccc(F)cc2)cc1 (centres unmarked),neutral red,24 h,10.5
CC1=C(O)C(=O)C=C2C1=CC=C1[C@@]2(C)CC[C@@]2(C)[C@@H]3C[C@](C)(C(=O)O)CC[C@]3(C)CC[C@]12C,CCK-8,24 h,2.53
COc1ccc(-c2cc(C(F)(F)F)c3c(N)c(C(=O)N4CCCC4)sc3n2)cc1,,72 h,> 50
Fc1ccc2c(-c3nc(Cc4ccccc4)cs3)nn(Cc3ccc(Cl)cc3Cl)c2c1,,48 h,25.1
N=C(CC(O)c1cc2c(F)cc(F)cc2c2cc(C(F)(F)F)ccc12)Nc1ccccc1I (centres unmarked),neutral red,24 h,160
Nc1c(C(=O)N2CC(F)(F)C2)sc2ncccc12,,72 h,> 100
